For test [1], the system named is HepG2. Put plainly: Induction of autophagy in human HepG2 cells assessed as increase in GFP-LC3 puncta formation at 2 uM after 6 hrs by fluorescence microscopic method. The test is classed as functional, cell-based. Put shortly:
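HepG2, or HepG2 and shNur77 HepG2, transfected with GFP-LC3, then given vehicle or 2.0 µM for 6 h; GFP-LC3 puncta visualised by fluorescence microscopy alongside phase-contrast images.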

The target of test [2] is Nuclear receptor subfamily 4immunitygroup A member 1 (Homo sapiens, UniProt P22736). As to the kind of experiment: Modulation of Nur77 in human HepG2 cells assessed as induction of Nur77 translocation into cytoplasm from nucleus by measuring increase in protein expression in cytoplasm at 2 uM by western blot analysis. The test is classed as subcellular. The settings on record: filed as modulator, time 1-8 hrs, TDE = time-dependent effect. Summed up: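 HepG2 given 2.0 µM for set times; cells swollen 10 min on ice in HEPES/NaCl/EDTA/CaCl2/MgCl2 buffer, 0.1% NP40 added, spun 15000 rpm 3 min at 4 °C giving cytoplasmic supernatant; pellet extracted in RIPA. Fractions blotted for Nur77, with PARP (nuclear) and tubulin (cytoplasmic) as loading controls.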
A general note: Immunoblotting shows a protein as a band on a membrane.

For test [3], the system named is HepG2. Put plainly: Antitumor activity against human HepG2 cells xenografted in BALB/c mouse assessed as induction of autophagy by measuring increase in LC3-II level in tumor tissue at 10 to 20 mg/kg/day, ip administered for 15 days by western blot analysis. Conditions: dose 10-20 mg/kg/day, time 15.0 day. The test is classed as functional, organism-based. Summed up: (§1)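 HepG2 cells (5×10^6) injected subcutaneously into flanks of 4-week-old male Balb/c nude mice. At about 100 mm³, 15 mice were randomized to vehicle, 10 or 20 mg/kg i.p. once daily for 15 days. Tumors were then excised for immunostaining of paraffin sections (5 μm) or for western blot.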

The subject of test [4] is SMMC-7721. Put plainly: Upregulation of Nur77 expression in human SMMC-7721 cells incubated for 6 hrs by Western blot analysis. The test is classed as functional, cell-based. Conditions: dose 0.5-2 µM. Summed up:
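HepG2, QGY-7703 and SMMC-7721 cells treated with the indicated concentrations for 6 h. HepG2 also given 2.0 µM over a time course. Lysis in RIPA with protease and phosphatase inhibitors; 40-80 µg protein by SDS-PAGE, nitrocellulose transfer. Membranes blocked with 5% milk, primary antibody overnight, HRP secondary, chemiluminescence. GAPDH as loading control.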

For test [5], the system named is SMMC-7721. Put plainly: Inhibition of colony formation in human SMMC-7721 cells at 2 uM incubated for 24 hrs measured after cell culturing for 15 days in normal medium by crystal violet staining based assay. The format is functional. The settings on record: time 16.0 day. Put shortly:
(§2)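 500 HepG2, QGY-7703 or SMMC-7721 cells per well allowed to attach 24 h, exposed to DMSO or 2.0 µM for 24 h, then grown 15 days in plain medium. Colonies fixed 30 min in 4% paraformaldehyde, stained 15 min with 0.1% crystal violet, photographed and counted.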

Test [6] has as its system SMMC-7721. Put plainly: Induction of autophagy in human SMMC-7721 cells assessed as increase in Beclin 1 expression measured at 12 hrs by Western blot analysis. The test is classed as functional, cell-based. Conditions: dose 0.5-2 µM. Put shortly: (§3)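 HepG2, QGY-7703 and SMMC-7721 treated with graded concentrations for 12 h. Lysed in RIPA with inhibitors; 40-80 µg protein separated by SDS-PAGE, blotted to nitrocellulose, blocked 1 h in 5% milk, primary antibodies overnight (LC3, Beclin1, Bip, CHOP, TRB3), HRP secondaries, chemiluminescence.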

Test [7] concerns HepG2. Put plainly: Inhibition of colony formation in human HepG2 cells at 2 uM incubated for 24 hrs measured after cell culturing for 15 days in normal medium by crystal violet staining based assay. The test is classed as functional. Conditions: time 16.0 day. Summed up: as §2
Test [8] relates to HepG2. Put plainly: Antitumor activity against human HepG2 cells xenografted in BALB/c mouse assessed as reduction in PCNA expression in tumor tissue at 10 to 20 mg/kg/day, ip for 15 days by immunocytochemistry staining. The test is classed as functional, organism-based. Conditions: dose 10-20 mg/kg/day, time 15.0 day. Summed up: as §1
Background: A xenograft is tissue or cells of one species grown in another, often human tumour cells in immunodeficient mice.

Test [9] concerns HepG2. As to the kind of experiment: Induction of apoptosis in human HepG2 cells assessed as live cells at 1 uM incubated for 12 hrs by Annexin V-FITC/PI staining based flow cytometry (reference value: 94%). The format is functional. (In general: Flow cytometry measures light scatter and fluorescence of single cells or particles in a stream.)
The test system of test [10] is HepG2. Put plainly: Induction of endoplasmic reticulum stress in human HepG2 cells assessed as increase in bip protein expression incubated for 12 hrs by Western blot analysis. Conditions: dose 0.5-2 µM. The test is classed as functional, cell-based. Summed up: as §3
The subject of test [11] is HepG2. As to the kind of experiment: Antiproliferative activity against human HepG2 cells assessed as reduction in cell viability incubated for 48 hrs by MTT assay. The test is classed as functional, cell-based. The settings on record: HepG2, 48 h. Summed up: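 MTT assay after 48 h exposure at six concentrations, range chosen by cytotoxicity. Inhibition = (ODcontrol − ODtest)/ODcontrol × 100%; IC50 is the concentration halving OD versus untreated cells. Means ± SD of three independent determinations. HepG2 and SMMC-7721 grown in DMEM, QGY-7703 and LO2 in RPMI 1640, with 10% FBS at 37 °C.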

Test [12] has as its system HepG2. As to the kind of experiment: Induction of apoptosis in human HepG2 cells assessed as cleaved caspase-3 expression at 2 uM pretreated with autophagy inhibitor, 3-methyladenine for 2 hrs followed by incubation with compound for 12 hrs by Western blot analysis. The format is functional, cell-based. Summed up: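 HepG2 cells grown to confluence were pretreated 2 h with 2 mM 3-MA (autophagy inhibitor) or 2 mM 4-PBA (ER stress inhibitor), then exposed to compound for 12 h. Proteins (40–80 µg, RIPA lysate) were resolved by SDS-PAGE and blotted for PARP, cleaved caspase-3/-9, Bcl-2 and Bax, with chemiluminescent detection.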

The subject of test [13] is HepG2. Put plainly: Induction of autophagy in human HepG2 cells assessed as p62 degradation by western blot analysis. The test is classed as functional, cell-based.
The subject of test [14] is HepG2. Put plainly: Induction of morphological changes in human HepG2 cells assessed as vesicles accumulation at 1 to 2 uM incubated for 6 to 12 hrs by phase contrast microscopic analysis. The test is classed as functional, cell-based. Conditions: dose 1-2 µM, time 6-12 hrs. Put shortly: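 HepG2 cells given graded concentrations; morphology monitored at set time points by phase-contrast optical microscopy.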

The test system of another test is QGY-7703. As to the kind of experiment: Induction of endoplasmic reticulum stress in human QGY-7703 cells assessed as increase in CHOP protein expression incubated for 12 hrs by Western blot analysis. The test is classed as functional, cell-based. The settings on record: dose 0.5-2 µM. Summed up: as §3
The subject of test [15] is HepG2. Put plainly: Antitumor activity against human HepG2 cells xenografted in BALB/c mouse assessed as tumor weight at 10 mg/kg/day, ip administered for 15 days (reference value: 0.86 +/- 0.18 g). Conditions: dose 20 mg/kg/day; time 15 day; in the assay text read “20 mg/kg/day” for “10 mg/kg/day”. The format is functional. Put shortly: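 Subcutaneous flank xenograft of 5×10^6 HepG2 cells in 4-week-old male Balb/c nude mice. At about 100 mm³, 15 mice were randomized into three groups: vehicle, 10 or 20 mg/kg i.p. daily for 15 days. Tumor size was measured every day, and tumors were excised and weighed at the end.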

The subject of test [16] is HepG2. Put plainly: Induction of apoptosis in human HepG2 cells transfected with shRNA assessed as live cells at 2 uM incubated for 12 hrs by Annexin V-FITC/PI staining based flow cytometry (reference value: 92.6%). The format is functional.
For test [17], the system named is SMMC-7721. As to the kind of experiment: Induction of autophagy in human SMMC-7721 cells assessed as increase in LC3-II expression measured after 12 hrs by Western blot analysis. The format is functional, cell-based. Conditions: dose 0.5-2 µM. Summed up:
as §3

Calls of active or inactive are those of the source. The calls are words filed in the database; no cut-off is given here.

Chain of Nuclear receptor subfamily 4immunitygroup A member 1 (P22736 whole entry): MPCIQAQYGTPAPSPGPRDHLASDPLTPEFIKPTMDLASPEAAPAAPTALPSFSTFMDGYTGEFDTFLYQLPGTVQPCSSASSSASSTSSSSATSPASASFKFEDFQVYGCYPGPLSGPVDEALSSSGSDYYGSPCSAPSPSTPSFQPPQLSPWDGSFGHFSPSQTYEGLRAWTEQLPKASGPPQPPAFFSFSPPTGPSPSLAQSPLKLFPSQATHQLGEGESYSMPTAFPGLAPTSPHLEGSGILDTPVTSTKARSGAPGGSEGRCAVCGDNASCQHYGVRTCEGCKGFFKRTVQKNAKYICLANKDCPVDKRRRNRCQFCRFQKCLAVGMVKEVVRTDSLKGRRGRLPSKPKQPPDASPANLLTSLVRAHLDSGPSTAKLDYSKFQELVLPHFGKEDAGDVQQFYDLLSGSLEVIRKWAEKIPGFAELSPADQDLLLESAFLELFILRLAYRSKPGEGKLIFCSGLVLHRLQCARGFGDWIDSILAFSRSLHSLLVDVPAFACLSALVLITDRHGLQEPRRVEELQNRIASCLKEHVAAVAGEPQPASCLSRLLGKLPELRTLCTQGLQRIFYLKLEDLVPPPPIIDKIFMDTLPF

Broadly, the IC50 is the point on the concentration scale where inhibition reaches its midpoint. `COc1cccc2c(Nc3ccc4[nH]c(C(=O)N/N=C/c5ccc(SC)cc5)cc4c3)cc(C)nc12`: the result with HepG2 [1], in the test on HepG2 [3], in the test with HepG2 [8] and in the test with HepG2 [14] was Active. The Activity entry in test [2] is “Tde”; with SMMC-7721 [4], “Dose-dependent effect”; in the test with SMMC-7721 [6] it was “Dose-dependent effect”; with HepG2 [9] it was 65%; with HepG2 [10], “Dose-dependent effect”; with QGY-7703, “Dose-dependent effect”. Also, the Activity with HepG2 [15] is 0.24 g; in the test with HepG2 [16], 59.8%; with SMMC-7721 [17] it was “Dose-dependent effect”. The inhibition result in the test on SMMC-7721 [5] and with HepG2 [7] was “Active” each time. In the test on HepG2 [11], the IC50 came out at 600 nM. The result in the test on HepG2 [12] and in the test on HepG2 [13] was inactive.

The values are drawn from ChEMBL document CHEMBL4765399, “Design, synthesis, and biological evaluation of 5-((8-methoxy-2-methylquinolin-4-yl)amino)-1H-indole-2-carbohydrazide derivatives as novel Nur77 modulators” (Eur J Med Chem, 2020).
